Values after ≈ are worked out from the molar mass of the structure shown. Active and inactive are the calls of the source. The rule behind the calls is not given here.
Columns and labels:
Candida albicans [1] = assay: Antimicrobial activity against Candida albicans isolate R at 5 ug/ml grown on Muller-Hinton agar medium after 24 hrs by disk diffusion method; assay type: functional
Method in brief: (§1)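 Disk diffusion on 90-mm RPMI 1640 with 2% glucose agar or on Mueller-Hinton agar. Plates were swabbed in three directions with a yeast suspension of 1–5 × 10^6 cells/ml. Paper disks (6 mm) held 1, 5 or 25 µg drug. Zone diameters were read at 24 and 48 h; values are means of two experiments.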

Candida albicans [2] = assay: Antimicrobial activity against Candida albicans isolate C after 48 hrs by microdilution method; assay type: functional
Method in brief: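 Broth microdilution in microtiter plates, read spectrophotometrically at 490 nm. MIC taken as the lowest drug dilution giving 50% growth inhibition. C. krusei […] run as control in each run. Read at 24 h and 48 h; trailing growth noted at 48 h.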

Candida albicans [3] = assay: Antimicrobial activity against Candida albicans obtained from tracheal suction of patient 24 days after admission by EUCAST microdilution method; assay type: functional; conditions: Trachea, 576 h
Method in brief: (§2)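 EUCAST broth microdilution, plates read spectrophotometrically at 490 nm. MIC is the lowest dilution giving 50% growth inhibition. C. krusei […] control included in each run.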

[4] = tested on: Meyerozyma guilliermondii; assay: Antimicrobial activity against Candida guilliermondii after 48 hrs by 80% endpoint M27-A method
[5] = tested on: Meyerozyma guilliermondii; assay: Antimicrobial activity against Candida guilliermondii after 48 hrs by NCCLS microdilution method; assay type: functional
Candida albicans [6] = assay: Antimicrobial activity against Candida albicans isolate S at 5 ug/ml grown on RPMI 1640 medium after 24 hrs by disk diffusion method; assay type: functional; method in brief: as §1
Candida parapsilosis [7] = assay: Antimicrobial activity against Candida parapsilosis after 48 hrs by Etest; assay type: functional; conditions: Lodderomyces parapsilosis
Candida albicans [8] = assay: Antimicrobial activity against Candida albicans isolate C at 0.5 ug/ml after 48 hrs by agar dilution method; assay type: functional, organism-based
Method in brief: (§3)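 Sabouraud agar wells contained caspofungin 0, 0.5, 1 or 2 µg/ml, or anidulafungin 0, 0.003, 0.125 or 0.5 µg/ml. Isolates were subcultured 2 days on CHROMagar. Suspensions of 1–5 × 10^6 CFU/ml in sterile water were diluted 1,500-fold, and 5 µl (about 3–15 cells) was spread per well. Growth was scored.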

Pichia kudriavzevii [9] = assay: Antimicrobial activity against Candida krusei after 48 hrs by 80% endpoint M27-A2 method; assay type: functional
Candida parapsilosis [10] = assay: Antimicrobial activity against Candida parapsilosis after 24 hrs by M27-A3 method; assay type: functional; conditions: Lodderomyces parapsilosis
Candida albicans [11] = assay: Antimicrobial activity against Candida albicans isolate S at 1 ug/ml grown on Muller-Hinton agar medium after 24 hrs by disk diffusion method; assay type: functional; method in brief: as §1
Candida parapsilosis [12] = assay: Antimicrobial activity against Candida parapsilosis after 48 hrs by broth microdilution method; assay type: functional; conditions: Lodderomyces parapsilosis
Candida tropicalis [13] = assay: Antimicrobial activity against Candida tropicalis after 48 hrs by Etest; assay type: functional
Candida albicans [14] = assay: Antimicrobial activity against Candida albicans isolate R after 48 hrs by EUCAST microdilution method; assay type: functional; method in brief: as §2
Candida albicans [15] = assay: Antimicrobial activity against Candida albicans isolate R at 5 ug/ml grown on RPMI 1640 medium after 24 hrs by disk diffusion method; assay type: functional; method in brief: as §1
Candida albicans [16] = assay: Antimicrobial activity against Candida albicans after 24 hrs by M27-A3 method; assay type: functional
Nakaseomyces glabratus [17] = assay: Antimicrobial activity against Candida glabrata after 48 hrs by 50% endpoint M27-A2 method; assay type: functional
Candida albicans [18] = assay: Antimicrobial activity against Candida albicans isolate R at 1 ug/ml after 48 hrs by agar dilution method; assay type: functional, organism-based
Method in brief: (§4)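 Agar dilution on Sabouraud agar with caspofungin at 0, 0.5, 1 and 2 per ml. Isolates were subcultured 2 days on CHROMagar. Suspensions of 1×10^6 to 5×10^6 CFU/ml in sterile water were diluted 1,500-fold, and approximately 3 to 15 cells were spread per agar surface. Growth or no growth was scored, with repeated testing.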

Candida parapsilosis [19] = assay: Antimicrobial activity against Candida parapsilosis after 48 hrs by M27-A method; conditions: Lodderomyces parapsilosis
Debaryomyces hansenii = assay: Antimicrobial activity against Candida famata after 48 hrs by M27-A method
Nakaseomyces glabratus [20] = assay: Antimicrobial activity against Candida glabrata after 48 hrs by 80% endpoint M27-A2 method; assay type: functional
Candida albicans [21] = assay: Antimicrobial activity against Candida albicans isolate S at 1 ug/ml grown on RPMI 1640 medium after 48 hrs by disk diffusion method; assay type: functional; method in brief: as §1
Pichia kudriavzevii [22] = assay: Antimicrobial activity against Candida krusei after 48 hrs by Etest; assay type: functional
Clavispora lusitaniae [23] = assay: Antimicrobial activity against Candida lusitaniae after 48 hrs by Etest; assay type: functional
Candida albicans [24] = assay: Antimicrobial activity against Candida albicans obtained from wound of patient 20 days after admission by EUCAST microdilution method; assay type: functional; conditions: 480 h; method in brief: as §2
Candida parapsilosis [25] = assay: Antimicrobial activity against Candida parapsilosis after 48 hrs by 50% endpoint M27-A2 method; assay type: functional; conditions: Lodderomyces parapsilosis
Candida albicans [26] = assay: Antimicrobial activity against Candida albicans isolate S at 5 ug/ml grown on Muller-Hinton agar medium after 48 hrs by disk diffusion method; assay type: functional; method in brief: as §1
Candida albicans [27] = assay: Antimicrobial activity against Candida albicans isolate R at 25 ug/ml grown on RPMI 1640 medium after 24 hrs by disk diffusion method; assay type: functional; method in brief: as §1
Candida albicans [28] = assay: Antimicrobial activity against Candida albicans isolate S at 1 ug/ml grown on Muller-Hinton agar medium after 48 hrs by disk diffusion method; assay type: functional; method in brief: as §1
Candida albicans [29] = assay: Antimicrobial activity against Candida albicans after 48 hrs by 80% endpoint M27-A2 method; assay type: functional
Candida albicans [30] = assay: Antimicrobial activity against Candida albicans isolate S obtained from blood culture of patient 4 days after admission by EUCAST microdilution method; assay type: functional; conditions: 96 h; method in brief: as §2
Candida tropicalis [31] = assay: Antimicrobial activity against Candida tropicalis after 48 hrs
Candida albicans [32] = assay: Antimicrobial activity against Candida albicans after 48 hrs by NCCLS microdilution method; assay type: functional
Candida albicans [33] = assay: Antimicrobial activity against Candida albicans isolate R at 25 ug/ml grown on Muller-Hinton agar medium after 48 hrs by disk diffusion method; assay type: functional; method in brief: as §1
Candida albicans [34] = assay: Antimicrobial activity against Candida albicans isolate R at 5 ug/ml grown on Muller-Hinton agar medium after 48 hrs by disk diffusion method; assay type: functional; method in brief: as §1
Candida albicans [35] = assay: Antimicrobial activity against Candida albicans isolate R at 2 ug/ml after 48 hrs by agar dilution method; assay type: functional, organism-based; method in brief: as §4
Candida tropicalis [36] = assay: Antimicrobial activity against Candida tropicalis after 48 hrs by NCCLS microdilution method; assay type: functional
[37] = tested on: Meyerozyma guilliermondii; assay: Antimicrobial activity against Candida guilliermondii after 48 hrs by Etest; assay type: functional
Candida albicans [38] = assay: Antimicrobial activity against Candida albicans isolate C at 1 ug/ml after 48 hrs by agar dilution method; assay type: functional, organism-based; method in brief: as §4
Candida albicans [39] = assay: Antimicrobial activity against Candida albicans isolate S at 25 ug/ml grown on Muller-Hinton agar medium after 24 hrs by disk diffusion method; assay type: functional; method in brief: as §1
Nakaseomyces glabratus [40] = assay: Antimicrobial activity against Candida glabrata after 48 hrs by Etest; assay type: functional
Candida albicans [41] = assay: Antimicrobial activity against Candida albicans isolate R at 0.5 ug/ml after 48 hrs by agar dilution method; assay type: functional, organism-based; method in brief: as §3
Clavispora lusitaniae [42] = assay: Antimicrobial activity against Candida lusitaniae after 48 hrs
Candida parapsilosis [43] = assay: Antimicrobial activity against Candida parapsilosis after 48 hrs by 80% endpoint M27-A method; conditions: Lodderomyces parapsilosis

CC[C@H](C)C[C@H](C)CCCCCCCCC(=O)N[C@H]1C[C@@H](O)[C@@H](NCCN)NC(=O)[C@@H]2[C@@H](O)CCN2C(=O)[C@H]([C@H](O)CCN)NC(=O)[C@H]([C@H](O)[C@@H](O)c2ccc(O)cc2)NC(=O)[C@@H]2C[C@@H](O)CN2C(=O)[C@H]([C@@H](C)O)NC1=O [CASPOFUNGIN] was tested, and the “inhibition zone (IZ)” value (Candida albicans [1]) was 8.8 mm, the MIC (Candida albicans [2]) was at most 0.06 µg/mL and the MIC (Candida albicans [3]) was 0.25 µg/mL (≈ 0.229 µM). The MIC90 [4] was 1 µg/mL (≈ 0.915 µM), the MIC90 [5] was over 16 µg/mL and the “inhibition zone (IZ)” value (Candida albicans [6]) was 20.6 mm. The MIC90 (Candida parapsilosis [7]) was 2 µg/mL (≈ 1.83 µM), the “growth inhibition (GI)” value (Candida albicans [8]) was “Active” and the MIC90 (Pichia kudriavzevii [9]) was 2 µg/mL (≈ 1.83 µM). For the same compound, the MIC90 (Candida parapsilosis [10]) was 1 µg/mL (≈ 0.915 µM), the “inhibition zone (IZ)” value (Candida albicans [11]) was 12.1 mm and the MIC90 (Candida parapsilosis [12]) was 2 µg/mL (≈ 1.83 µM). For the same compound, the MIC90 (Candida tropicalis [13]) was 0.5 µg/mL (≈ 0.457 µM), the MIC (Candida albicans [14]) was 1 µg/mL (≈ 0.915 µM) and the “inhibition zone (IZ)” value (Candida albicans [15]) was 8.6 mm. The MIC90 (Candida albicans [16]) was 0.06 µg/mL (≈ 0.0549 µM), the MIC90 (Nakaseomyces glabratus [17]) was 1 µg/mL (≈ 0.915 µM) and the “growth inhibition (GI)” value (Candida albicans [18]) was “inactive”. It also gave an MIC90 (Candida parapsilosis [19]) of 4 µg/mL (≈ 3.66 µM), an MIC90 (Debaryomyces hansenii) of over 8 µg/mL and an MIC90 (Nakaseomyces glabratus [20]) of 1 µg/mL (≈ 0.915 µM). The “inhibition zone (IZ)” value (Candida albicans [21]) was 10.5 mm, the MIC90 (Pichia kudriavzevii [22]) was 1 µg/mL (≈ 0.915 µM) and the MIC90 (Clavispora lusitaniae [23]) was 2 µg/mL (≈ 1.83 µM). The MIC (Candida albicans [24]) was 0.5 µg/mL (≈ 0.457 µM), the MIC90 (Candida parapsilosis [25]) was 2 µg/mL (≈ 1.83 µM) and the “inhibition zone (IZ)” value (Candida albicans [26]) was 20.4 mm. The “inhibition zone (IZ)” value (Candida albicans [27]) was 12.4 mm, the “inhibition zone (IZ)” value (Candida albicans [28]) was 12.5 mm and the MIC90 (Candida albicans [29]) was 0.5 µg/mL (≈ 0.457 µM). For the same compound, the MIC (Candida albicans [30]) was 0.25 µg/mL (≈ 0.229 µM), the MIC90 (Candida tropicalis [31]) was 0.5 µg/mL (≈ 0.457 µM) and the MIC90 (Candida albicans [32]) was 0.5 µg/mL (≈ 0.457 µM). The “inhibition zone (IZ)” value (Candida albicans [33]) was 12.7 mm, the “inhibition zone (IZ)” value (Candida albicans [34]) was 8.8 mm and the “growth inhibition (GI)” value (Candida albicans [35]) was “inactive”. For the same compound, the MIC90 (Candida tropicalis [36]) was 0.5 µg/mL (≈ 0.457 µM), the MIC90 [37] was over 8 µg/mL and the “growth inhibition (GI)” value (Candida albicans [38]) was “Active”. The “inhibition zone (IZ)” value (Candida albicans [39]) was 23.3 mm, the MIC90 (Nakaseomyces glabratus [40]) was 0.25 µg/mL (≈ 0.229 µM) and the “growth inhibition (GI)” value (Candida albicans [41]) was “inactive”. For the same compound, the MIC90 (Clavispora lusitaniae [42]) was 1 µg/mL (≈ 0.915 µM) and the MIC90 (Candida parapsilosis [43]) was 2 µg/mL (≈ 1.83 µM).

Reference: ChEMBL document CHEMBL1629654, “Breakthrough Aspergillus fumigatus and Candida albicans double infection during caspofungin treatment: laboratory characteristics and implication for susceptibility testing” (2009)
